S1P4 agonist: agonists of human S1P4 receptor. activation, % at 4.98 µM. S1P4-expressing cell line, agonist reporter assay. O95977. 220,000 tested, 0.35% active; in the data active = activation above about 11%;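 also: 0% = DMSO vehicle and 100% = reference agonist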
Dynein transport: dynein cargo transport inhibition; z-score, hits read low; 220,000 tested, 0.47% active; 3617.4 mouse cells, GR-EGFP nuclear translocation imaging; test concentration mostly 20 µM; stimulated with dexamethasone, 1 µM; active compounds read low;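 active = plate z-score of nuclear minus cytoplasmic receptor signal below a set negative limit, without overly bright fluorescence or cell loss, cut at about -3.5 in these data, passing the limit was not always enough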;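 also: z-score of nuclear minus cytoplasmic ring GR-EGFP intensity difference per well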
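Schedule: 48 h induction, then 1 h compound, then 30 min agonist, 37 °C. Buffer or medium: tetracycline-free induction medium containing charcoal-stripped FBS. Reagent: 1.0 µM final dexamethasone stimulus. Evaluation: nuclear versus cytoplasmic GR-EGFP signal, averaged per well. Signal: high-content fluorescence imaging after fixation.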
S1P4 antagonist: human S1P4 receptor antagonism | inhibition, % at 4.98 µM | 220,000 tested, 0.26% active | AID 1510 | S1P4-expressing cells, antagonist mode, reporter read-out; in the data active = inhibition above about 29%;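 also: 0% = wells stimulated with agonist and 100% = vehicle wells without agonist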
Hsp70 activator: switches on Hsp70 transcription; activation, % at 10 µM; 200,000 tested, 0.04% active; HeLa Hsp70 promoter luciferase reporter, luminescence; scaled: vehicle 0, proteasome-inhibitor control 100%;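 active = activation above the mean across all tested compounds plus 3 SD, cutoff set per campaign, cut at about 5.5% in these data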;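 also: 100% = MG132 at 30 µM as the positive control and 0% = DMSO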
S1P3 antag: antagonists of human S1P3 receptor; Q99500; CHO S1P3 NFAT-BLA reporter, FRET fluorescence, antagonist mode; inhibition, % at 4.98 µM; 170,000 tested, 0.27% active; AID 485;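 active = inhibition above the plate cutoff, the mean inhibition of test wells on that plate plus 3 SD, cut at about 28% in these data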;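 also: cells challenged with S1P at its EC80 of 0.8 µM; blue over green emission ratio from cleaved BLA substrate after 4 h stimulation; 0% = S1P-stimulated wells and 100% = unstimulated DMSO-only wells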
Mdm2 ligase inh: Mdm2 E3 ligase (human) inhibition | Q00987 | cell-based MDM2 ubiquitination luciferase reporter, 2 h; 0 = plate control, 100 = twice control, blank-subtracted | signal enhancement, % at 5 µM | 210,000 tested, 0.11% active | AID 1230;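 active = signal enhancement of 30% or more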;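 also: luminescence tracks abundance of the self-degrading MDM2-luciferase fusion protein; higher signal means inhibition of MDM2 E3 ligase activity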
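Assay system: stable mammalian line carrying autodegrading MDM2–luciferase fusion reporter; amount: 2000 cells seeded into each well; buffer or medium: DMEM; benchmarks: plate control and blank wells; signal: luciferase luminescence; timing: 2 h compound exposure at 37 °C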
S1P4 antag cf: human S1P4 antagonism, confirmation | 520 tested, 71% active | AID 1524 | shares compounds with S1P4 antagonist | S1P4-expressing cell line, antagonist mode, reporter read-out | inhibition, % at 4.98 µM; in the data active = inhibition above about 30%
S1P1 antag: human S1P1 antagonism as S1P4 antagonist counter-screen. shares compounds with S1P4 antagonist. cell-based S1P1 antagonist counterscreen, inhibition. inhibition, % at 4.98 µM. 520 tested, 37% active; in the data active = inhibition above about 40%;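 also: receptor stimulated with S1P near its EC80; 0% = agonist stimulated wells and 100% = vehicle only wells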
Target sequence (P21453 whole entry, looked up): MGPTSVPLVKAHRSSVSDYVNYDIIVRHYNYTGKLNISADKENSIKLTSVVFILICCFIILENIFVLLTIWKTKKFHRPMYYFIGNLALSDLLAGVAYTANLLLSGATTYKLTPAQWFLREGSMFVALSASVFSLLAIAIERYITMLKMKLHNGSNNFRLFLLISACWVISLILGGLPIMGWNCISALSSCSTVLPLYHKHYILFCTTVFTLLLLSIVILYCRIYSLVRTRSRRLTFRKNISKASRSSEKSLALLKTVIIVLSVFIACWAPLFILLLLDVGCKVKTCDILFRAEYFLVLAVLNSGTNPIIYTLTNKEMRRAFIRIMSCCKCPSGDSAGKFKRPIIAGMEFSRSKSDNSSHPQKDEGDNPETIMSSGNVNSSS
Numbers without * were called inactive. Only some compounds are listed: those with a hit (about 1.3% of all), similar ones and a draw of the others.

`CC[C@@H](C)[C@H](NC(=O)OC(C)(C)C)c1nnc(S(=O)(=O)Cc2cc(C)ccc2C)o1` gave S1P4 agonist -4.1, Dynein transport -2.5, S1P4 antagonist 57.3*, Hsp70 activator 0.2, S1P3 antag -6.9, Mdm2 ligase inh -11.9, S1P4 antag cf 105.2* and S1P1 antag 35.4.
For Cc1nccn1CCCN1C(=O)OC2(CCCCC2)C1(C)O (stereo not given) the results were S1P4 agonist -2.9, Dynein transport 1.07, S1P4 antagonist 31.9*, Hsp70 activator -0.4, S1P3 antag -6.5, Mdm2 ligase inh 1.1, S1P4 antag cf 1.9 and S1P1 antag -0.3.
COC(=O)c1cc(C(=O)c2ccc(Cl)cc2)n2c(=O)/c(=C\N(C)C)sc12 was read as S1P4 agonist 0.3, Dynein transport -0.336, S1P4 antagonist -3.2, Hsp70 activator 0.0, S1P3 antag -4.6 and Mdm2 ligase inh -4.7.
`CCCNC(=O)c1ccc2snnc2c1` gave S1P4 agonist 0.1, Dynein transport -0.0359, S1P4 antagonist 1.1, Hsp70 activator 0.6 and Mdm2 ligase inh 3.4.
`C/C(CCS(=O)(=O)c1ccccc1)=N/O` gave S1P4 agonist 1.3, Dynein transport -0.227, S1P4 antagonist -18.6, Hsp70 activator 0.1, S1P3 antag -27.5 and Mdm2 ligase inh -9.8.
`CC(C)N1CCC2(CC1)Oc1ccc(Br)cc1C1CC(c3cccnc3)=NN12` (stereo not given) gave S1P4 agonist 0.4, Dynein transport -0.489, S1P4 antagonist 32.0*, S1P3 antag 3.5, S1P4 antag cf 19.0 and S1P1 antag 32.0.
Screening CCN1CCCC1Cn1cnc2c([nH]c3ccc(OC)cc32)c1=O (stereo not given) returned S1P4 agonist -2.1, Dynein transport -1.59, S1P4 antagonist 18.0, S1P3 antag 13.4 and Mdm2 ligase inh -5.7.
Cc1ccc(NC2=C/C(=N\S(=O)(=O)c3cccs3)c3ccccc3C2=O)c(C)c1 was read as S1P4 agonist -1.0, Dynein transport -2.15, S1P4 antagonist -8.5, Hsp70 activator -0.3 and Mdm2 ligase inh -9.1.
O=C(NCc1ccco1)c1ccc2c(c1)CCO2 was read as S1P4 agonist -1.0, Dynein transport 1.54, S1P4 antagonist 30.2*, S1P3 antag -11.7, Mdm2 ligase inh -14.1, S1P4 antag cf 3.1 and S1P1 antag -1.4.
Screening CC1=CC(C)(C)Nc2ccc(OC(=O)c3ccco3)cc21 returned S1P4 agonist 1.3, Dynein transport -1.33, S1P4 antagonist 29.8*, Hsp70 activator -0.3, S1P3 antag -26.4, Mdm2 ligase inh -4.9, S1P4 antag cf 56.1* and S1P1 antag 30.2.
CCC1(C)OC(=O)N(CCCn2ccnc2C)C1(C)O (stereo not given) was read as S1P4 agonist 0.9, Dynein transport -1.42, S1P4 antagonist -20.0 and Hsp70 activator -0.3.
COc1ccc(-c2nc3c4ccccc4ccn3c2CN2CCOCC2)cc1OC was read as S1P4 agonist 0.6, Dynein transport 0.414, S1P4 antagonist -16.0, S1P3 antag 5.4 and Mdm2 ligase inh -5.7.
CC(NC(=O)CN(c1cccc(C(F)(F)F)c1)S(=O)(=O)c1ccc(Cl)c([N+](=O)[O-])c1)c1ccccc1 (stereo not given) was read as S1P4 agonist 0.1, Dynein transport -1.55, S1P4 antagonist 44.4*, Hsp70 activator -0.3, S1P3 antag -18.0, Mdm2 ligase inh -19.7, S1P4 antag cf 87.3* and S1P1 antag 52.9*.
For CCOc1ccc(-c2nc(-c3ccccc3)no2)cc1OCC the results were S1P4 agonist 1.3, Dynein transport -0.853, S1P4 antagonist 78.4*, Hsp70 activator 0.2, S1P3 antag -13.4, Mdm2 ligase inh -10.9, S1P4 antag cf -2.9 and S1P1 antag -42.4.
COc1cc(SC)ccc1C(=O)Nc1c(C)cccc1C was read as S1P4 agonist 0.0, Dynein transport -0.582, S1P4 antagonist 81.1*, Hsp70 activator -0.2, S1P3 antag 0.4, Mdm2 ligase inh -4.5, S1P4 antag cf 85.0* and S1P1 antag 12.3.

Screens as filed in PubChem.
